Test results as given in ChEMBL document CHEMBL1806375, “Synthesis, molecular modeling and bio-evaluation of cycloalkyl fused 2-aminopyrimidines as antitubercular and antidiabetic agents” (Bioorg Med Chem Lett, 2011).
Converted amounts (≈) assume the structure as drawn.

What was measured:
[1] = tested on: Mycobacterium tuberculosis; experiment: Antimycobacterial activity against Mycobacterium tuberculosis H37Rv after 30 days by agar microdilution method; format: functional
How it was run: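 Virulent M. tuberculosis H37Rv strain tested by agar microdilution. Isoniazid and ethambutol served as reference drugs. Read-out is the MIC.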

[2] = molecular target: T1, Glycogen phosphorylase, liver form (Rattus norvegicus) (UniProt P09811); experiment: Inhibition of Wistar rat liver glycogen phosphorylase at 100 uM after 30 mins
T1 sequence (whole entry): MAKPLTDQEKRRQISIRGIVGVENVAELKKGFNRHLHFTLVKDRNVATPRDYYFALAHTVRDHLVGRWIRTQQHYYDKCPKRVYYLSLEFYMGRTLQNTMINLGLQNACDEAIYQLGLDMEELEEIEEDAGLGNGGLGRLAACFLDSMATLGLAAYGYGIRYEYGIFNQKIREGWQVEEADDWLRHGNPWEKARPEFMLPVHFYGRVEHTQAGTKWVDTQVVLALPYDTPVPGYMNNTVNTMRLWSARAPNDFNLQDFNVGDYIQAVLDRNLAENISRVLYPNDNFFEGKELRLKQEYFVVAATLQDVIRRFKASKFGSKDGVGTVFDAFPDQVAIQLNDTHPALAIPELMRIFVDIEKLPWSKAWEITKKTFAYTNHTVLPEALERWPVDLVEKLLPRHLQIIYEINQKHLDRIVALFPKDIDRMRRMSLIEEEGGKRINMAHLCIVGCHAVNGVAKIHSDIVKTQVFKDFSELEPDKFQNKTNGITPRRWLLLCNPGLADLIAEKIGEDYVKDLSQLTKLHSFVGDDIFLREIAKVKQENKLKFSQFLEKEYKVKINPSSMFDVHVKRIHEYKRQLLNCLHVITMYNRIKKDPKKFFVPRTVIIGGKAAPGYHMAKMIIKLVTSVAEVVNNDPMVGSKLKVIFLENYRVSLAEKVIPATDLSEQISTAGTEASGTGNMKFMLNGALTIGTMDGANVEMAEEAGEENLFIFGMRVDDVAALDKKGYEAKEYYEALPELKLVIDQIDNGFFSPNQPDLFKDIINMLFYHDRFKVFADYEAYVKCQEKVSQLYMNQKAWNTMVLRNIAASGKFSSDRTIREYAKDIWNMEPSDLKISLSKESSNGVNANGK

[3] = tested on: Mycobacterium tuberculosis; experiment: Antimycobacterial activity against Mycobacterium tuberculosis H37Rv infected in mouse bone marrow macrophages assessed as intracellular growth inhibition after 4 days; format: functional
[4] = species: Rattus norvegicus; experiment: Inhibition of albino rat intestine alpha-glucosidase using p-nitrophenyl-alpha-D-glucopyranoside as substrate at 100 uM
[5] = Cytotoxicity against mouse bone marrow macrophages at 10 times MIC after 48 hrs by MTS assay; format: cell-based; details: macrophage
[6] = tested on: Vero; experiment: Cytotoxicity against african green monkey Vero cells at 10 times MIC of Mycobacterium tuberculosis H37Rv after 24 hrs by MTS assay; format: cell-based; details: chlorocebus sabaeus
[7] = tested on: Mycobacterium tuberculosis; experiment: Antimycobacterial activity against Mycobacterium tuberculosis H37Rv infected in mouse bone marrow macrophages assessed as intracellular growth inhibition at 3.12 ug/ml after 4 days; format: functional; details: 96 h, read-out: GI

SMILES | MIC [1] [µg/mL] | inhibition [4] [%] | further results
Nc1nc2c(c(-c3ccc(OCc4ccccc4)cc3)n1)CCC/C2=C\c1ccc(OCc2ccccc2)cc1 | > 12.5 | – | inhibition [2]: -0.87%
COc1cc(/C=C2\CCCCc3c2nc(N)nc3-c2cc(OC)c(OC)c(OC)c2)cc(OC)c1OC | > 12.5 | – | –
NNC(=O)c1ccncc1 [ISONIAZID] | 0.75 (≈ 5.47 µM) | – | growth inhibition (GI) [3]: >=99%
Nc1nc2c(c(-c3ccccc3)n1)CCC/C2=C\c1ccccc1 | 6.25 (≈ 19.9 µM) | – | inhibition [2]: -6.1%
Nc1nc(Cc2ccco2)c2c(n1)/C(=C/Cc1ccco1)CCCC2 | > 12.5 | -4.87 | inhibition [2]: 34.3%
CC[C@@H](CO)NCCN[C@@H](CC)CO [ETHAMBUTOL] | 3.25 (≈ 15.9 µM) | – | –
COc1ccc(/C=C2\CCCCc3c2nc(N)nc3-c2ccc(OC)c(OC)c2)cc1OC | 6.25 (≈ 14 µM) | -6.4 | –
Nc1nc(Cc2ccco2)c2c(n1)/C(=C/Cc1ccco1)CCC2 | > 12.5 | – | –
COc1cc(/C=C2\CCCc3c2nc(N)nc3-c2cc(OC)c(OC)c(OC)c2)cc(OC)c1OC | > 12.5 | – | –
Nc1nc2c(c(-c3ccc(Br)cc3)n1)CCC/C2=C\c1ccc(Br)cc1 | 12.5 (≈ 26.5 µM) | – | –
Nc1nc2c(c(-c3cccc4ccccc34)n1)CCC/C2=C\c1cccc2ccccc12 | 12.5 (≈ 30.2 µM) | 13.7 | inhibition [2]: 11.3%
Nc1nc2c(c(-c3ccc4ccccc4c3)n1)CCCC/C2=C\c1ccc2ccccc2c1 | 3.12 (≈ 7.3 µM) | – | Activity [5]: Non-toxic; Activity [6]: Non-toxic; inhibition of growth at 3.12 µg/mL [7]: 58%
COc1ccc(/C=C2\CCCc3c2nc(N)nc3-c2ccc(OC)cc2)cc1 | > 12.5 | – | inhibition [2]: -10%
COc1ccc(/C=C2\CCCCc3c2nc(N)nc3-c2ccc(OC)cc2)cc1 | > 12.5 | – | –
Nc1nc2c(c(-c3ccc4ccccc4c3)n1)CCC/C2=C\c1ccc2ccccc2c1 | 6.25 (≈ 15.1 µM) | -6 | inhibition [2]: -5%
COc1ccc(/C=C2\CCCc3c2nc(N)nc3-c2ccc(OC)c(OC)c2)cc1OC | > 12.5 | – | –
Nc1nc2c(c(-c3ccc(Cl)cc3)n1)CCC/C2=C\c1ccc(Cl)cc1 | > 12.5 | – | –
Nc1nc2c(c(-c3ccc(Br)cc3)n1)CCCC/C2=C\c1ccc(Br)cc1 | > 12.5 | -5.86 | –
Nc1nc2c(c(-c3cccc4ccccc34)n1)CCCC/C2=C\c1cccc2ccccc12 | > 12.5 | – | –
Nc1nc2c(c(-c3ccc(F)cc3)n1)CCC/C2=C\c1ccc(F)cc1 | 12.5 (≈ 35.8 µM) | – | –
Nc1nc2c(c(-c3ccc(Cl)cc3)n1)CCCC/C2=C\c1ccc(Cl)cc1 | > 12.5 | 11.4 | –
Nc1nc2c(c(-c3ccccc3)n1)CCCC/C2=C\c1ccccc1 | > 12.5 | -0.07 | –
